In ChEMBL document CHEMBL3608243, “Synthesis of novel cationic spermine-conjugated phosphotriester oligonucleotide for improvement of cell membrane permeability” (Bioorg Med Chem Lett, 2015):

Columns and labels:
[1] = Stability assessed as snake venom phosphodiesterase-mediated compound degradation at 5 nmol incubated for 180 mins by reversed-phase HPLC method; type: ADME; details: serpentes, 3 h
Outline: (§1)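 Dimers incubated with snake venom phosphodiesterase or in 10% fetal bovine serum, then reactions analysed by reversed-phase HPLC; peak areas of intact dimer used to give the fraction of intact dimer over time.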

Serum = experiment: Stability in 10% FBS assessed as compound degradation at 5 nmol incubated for 180 mins by reversed-phase HPLC method; type: ADME, cell-free, Bos taurus; details: cattle, 3 h; outline: as §1
[2] = Stability in 28% NH3 aq, 55 degC incubated for 8 hrs assessed as compound degradation in to PDE dimer d(TpT) by reversed-phase HPLC method; type: physicochemical
Outline: (§2)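 Untreated and treated dimers compared by reversed-phase HPLC on a C18 column, eluted with a linear 5–25% acetonitrile gradient over 20 min in 50 mM triethylammonium acetate, pH 7.0.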

[3] = Stability in 28% NH3 aq, incubated for 2 hrs at room temperature assessed as compound degradation by reversed-phase HPLC method; type: physicochemical; outline: as §2
A549 = experiment: Permeability in human A549 cells assessed as relative fluorescence intensity at 10 uM incubated for 8 hrs at 37 degC in presence of serum free medium by spectrofluorometry; type: ADME, cell-based; details: a549, 8 h
Outline: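 A549 cells exposed to TAMRA-labeled oligonucleotides (in 10 mM Tris–HCl, 1 mM EDTA, pH 8) without transfection reagent; after incubation, PBS wash, lysis and lysate fluorescence read on a spectrofluorometer; n = 4.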

[4] = Solubility in water; type: physicochemical; details: buffer

Cc1cn([C@H]2C[C@H](OP(=O)(O)OC[C@H]3O[C@@H](n4cc(C)c(=O)[nH]c4=O)C[C@@H]3O)[C@@H](CO)O2)c(=O)[nH]c1=O
Stability [1]: Unstable
Stability (Serum): Unstable

COP(=O)(OC[C@H]1O[C@@H](n2cc(C)c(=O)[nH]c2=O)C[C@@H]1O)O[C@H]1C[C@H](n2cc(C)c(=O)[nH]c2=O)O[C@@H]1CO (stereo partly drawn)
Stability [2]: Unstable
Stability [3]: Unstable

Cc1cn([C@H]2C[C@H](OP(=O)(O)OC[C@H]3O[C@@H](n4cc(C)c(=O)[nH]c4=O)C[C@@H]3OP(=O)(O)OC[C@H]3O[C@@H](n4cc(C)c(=O)[nH]c4=O)C[C@@H]3OP(=O)(O)OC[C@H]3O[C@@H](n4cc(C)c(=O)[nH]c4=O)C[C@@H]3OP(=O)(O)OC[C@H]3O[C@@H](n4cc(C)c(=O)[nH]c4=O)C[C@@H]3OP(=O)(O)OC[C@H]3O[C@@H](n4cc(C)c(=O)[nH]c4=O)C[C@@H]3OP(=O)(O)OC[C@H]3O[C@@H](n4cc(C)c(=O)[nH]c4=O)C[C@@H]3OP(=O)(O)OC[C@H]3O[C@@H](n4cc(C)c(=O)[nH]c4=O)C[C@@H]3OP(=O)(O)OC[C@H]3O[C@@H](n4cc(C)c(=O)[nH]c4=O)C[C@@H]3OP(=O)(O)OC[C@H]3O[C@@H](n4cc(C)c(=O)[nH]c4=O)C[C@@H]3OP(=O)(O)OCCC(O)COCCCNC(=O)c3ccc(C(=O)O)c(C4=C5C=CC(=[N+](C)C)C=C5OC5C=C(N(C)C)C=CC45)c3)[C@@H](COP(=O)(O)O)O2)c(=O)[nH]c1=O (stereo partly drawn)
Flu intensity (A549): 1

Cc1cn([C@H]2C[C@H](OP(=O)(O)OC[C@H]3O[C@@H](n4cc(C)c(=O)[nH]c4=O)C[C@@H]3OP(=O)(O)OC[C@H]3O[C@@H](n4cc(C)c(=O)[nH]c4=O)C[C@@H]3OP(=O)(O)OC[C@H]3O[C@@H](n4cc(C)c(=O)[nH]c4=O)C[C@@H]3OP(=O)(O)OC[C@H]3O[C@@H](n4cc(C)c(=O)[nH]c4=O)C[C@@H]3OP(=O)(O)OC[C@H]3O[C@@H](n4cc(C)c(=O)[nH]c4=O)C[C@@H]3OP(=O)(O)OC[C@H]3O[C@@H](n4cc(C)c(=O)[nH]c4=O)C[C@@H]3OP(=O)(O)OC[C@H]3O[C@@H](n4cc(C)c(=O)[nH]c4=O)C[C@@H]3OP(=O)(O)OC[C@H]3O[C@@H](n4cc(C)c(=O)[nH]c4=O)C[C@@H]3OP(=O)(O)OC[C@H]3O[C@@H](n4cc(C)c(=O)[nH]c4=O)C[C@@H]3OP(=O)(O)OCCC(O)COCCCNC(=O)c3ccc(C(=O)O)c(C4=C5C=CC(=[N+](C)C)C=C5OC5C=C(N(C)C)C=CC45)c3)[C@@H](COP(=O)(O)OCCCCNCCCNCCCCNCCCNCCCCO)O2)c(=O)[nH]c1=O (stereo partly drawn)
Flu intensity (A549): 5.45

CCOP(=O)(OC[C@H]1O[C@@H](n2cc(C)c(=O)[nH]c2=O)C[C@@H]1OP(=O)(OCC)OC[C@H]1O[C@@H](n2cc(C)c(=O)[nH]c2=O)C[C@@H]1OP(=O)(OCC)OC[C@H]1O[C@@H](n2cc(C)c(=O)[nH]c2=O)C[C@@H]1OP(=O)(OCC)OC[C@H]1O[C@@H](n2cc(C)c(=O)[nH]c2=O)C[C@@H]1OP(=O)(OCC)OC[C@H]1O[C@@H](n2cc(C)c(=O)[nH]c2=O)C[C@@H]1OP(=O)(OCC)OC[C@H]1O[C@@H](n2cc(C)c(=O)[nH]c2=O)C[C@@H]1OP(=O)(OCC)OC[C@H]1O[C@@H](n2cc(C)c(=O)[nH]c2=O)C[C@@H]1OP(=O)(OCC)OC[C@H]1O[C@@H](n2cc(C)c(=O)[nH]c2=O)C[C@@H]1OP(=O)(OCC)OC[C@H]1O[C@@H](n2cc(C)c(=O)[nH]c2=O)C[C@@H]1OP(=O)(O)OCCC(O)COCCCNC(=O)c1ccc(C(=O)O)c(C2=C3C=CC(=[N+](C)C)C=C3OC3C=C(N(C)C)C=CC23)c1)O[C@H]1C[C@H](n2cc(C)c(=O)[nH]c2=O)O[C@@H]1COP(=O)(O)OCCCCNCCCNCCCCNCCCNCCCCO (stereo partly drawn)
solubility [4]: soluble
Flu intensity (A549): 33.1

CCOP(=O)(OC[C@H]1O[C@@H](n2cc(C)c(=O)[nH]c2=O)C[C@@H]1OP(=O)(OCC)OC[C@H]1O[C@@H](n2cc(C)c(=O)[nH]c2=O)C[C@@H]1OP(=O)(OCC)OC[C@H]1O[C@@H](n2cc(C)c(=O)[nH]c2=O)C[C@@H]1OP(=O)(OCC)OC[C@H]1O[C@@H](n2cc(C)c(=O)[nH]c2=O)C[C@@H]1OP(=O)(OCC)OC[C@H]1O[C@@H](n2cc(C)c(=O)[nH]c2=O)C[C@@H]1OP(=O)(OCC)OC[C@H]1O[C@@H](n2cc(C)c(=O)[nH]c2=O)C[C@@H]1OP(=O)(OCC)OC[C@H]1O[C@@H](n2cc(C)c(=O)[nH]c2=O)C[C@@H]1OP(=O)(OCC)OC[C@H]1O[C@@H](n2cc(C)c(=O)[nH]c2=O)C[C@@H]1OP(=O)(OCC)OC[C@H]1O[C@@H](n2cc(C)c(=O)[nH]c2=O)C[C@@H]1OP(=O)(O)OCCC(O)COCCCNC(=O)c1ccc(C(=O)O)c(C2=C3C=CC(=[N+](C)C)C=C3OC3C=C(N(C)C)C=CC23)c1)O[C@H]1C[C@H](n2cc(C)c(=O)[nH]c2=O)O[C@@H]1COP(=O)(O)O (stereo partly drawn)
Flu intensity (A549): 16

CCOP(=O)(OC[C@H]1O[C@@H](n2cc(C)c(=O)[nH]c2=O)C[C@@H]1O)O[C@H]1C[C@H](n2cc(C)c(=O)[nH]c2=O)O[C@@H]1CO (stereo partly drawn)
Stability [2]: Stable
Stability [3]: Stable
Stability [1]: Stable
Stability (Serum): Stable
